# Data: ChEMBL document CHEMBL1127592, “Synthesis and SAR studies of novel triazolopyrimidine derivatives as potent, orally active angiotensin II receptor antagonists” (J Med Chem, 1994)
# How the values were obtained:
# Rattus norvegicus [1] = experiment: Change in systolic arterial blood pressure in renal artery ligated hypertensive rats, orally dosed at 10 mg/kg; format: functional; conditions: route oral
# Outline: (§1)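 Conscious male CD Sprague-Dawley rats (250-270 g) with left renal artery ligated several days earlier under ketamine. Single oral gavage, 3-8 rats/group. Systolic pressure by indirect tail-cuff sphygmomanometry before and 3 h post-dose; change reported as SAP decrease at 3 h, mean ± SEM.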
# [2] = biological target: T1, Type-1 angiotensin II receptor B (Rattus norvegicus, UniProt P29089); experiment: Displacement of [125I]-Sar1-Ile8-A II from rat adrenal Angiotensin-1 (AT-1) receptor
# T1 sequence (P29089 whole entry): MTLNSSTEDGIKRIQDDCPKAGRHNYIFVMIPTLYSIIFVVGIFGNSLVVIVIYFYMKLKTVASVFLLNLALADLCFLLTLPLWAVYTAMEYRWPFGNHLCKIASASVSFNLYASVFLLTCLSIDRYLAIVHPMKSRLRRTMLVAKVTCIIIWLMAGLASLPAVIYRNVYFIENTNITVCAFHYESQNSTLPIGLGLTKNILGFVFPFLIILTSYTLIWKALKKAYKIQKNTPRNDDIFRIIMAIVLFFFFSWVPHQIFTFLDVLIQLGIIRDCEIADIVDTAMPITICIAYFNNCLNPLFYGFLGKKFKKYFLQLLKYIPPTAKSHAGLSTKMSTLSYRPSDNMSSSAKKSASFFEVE
# Rattus norvegicus [3] = experiment: Change in mean arterial blood pressure in renal artery ligated hypertensive rats, orally dosed at 1 mg/kg; format: functional; conditions: route oral
# Outline: (§2)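 Male CD Sprague-Dawley rats (250-270 g), left renal artery ligated under ketamine (100 mg/kg ip); catheterized for direct recording 2-3 days before test. Single oral gavage, 3-7 rats/group. MAP recorded before and for 16 h after dosing; value is maximal MAP decrease, mean ± SEM; decrease under 15 mmHg counted as no effect.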
# [4] = biological target: T2, Type-2 angiotensin II receptor (Rattus norvegicus, UniProt P35351); experiment: In vitro binding affinity against angiotensin-2 (AT-2) receptor in rat adrenal
# T2 sequence (P35351 whole entry): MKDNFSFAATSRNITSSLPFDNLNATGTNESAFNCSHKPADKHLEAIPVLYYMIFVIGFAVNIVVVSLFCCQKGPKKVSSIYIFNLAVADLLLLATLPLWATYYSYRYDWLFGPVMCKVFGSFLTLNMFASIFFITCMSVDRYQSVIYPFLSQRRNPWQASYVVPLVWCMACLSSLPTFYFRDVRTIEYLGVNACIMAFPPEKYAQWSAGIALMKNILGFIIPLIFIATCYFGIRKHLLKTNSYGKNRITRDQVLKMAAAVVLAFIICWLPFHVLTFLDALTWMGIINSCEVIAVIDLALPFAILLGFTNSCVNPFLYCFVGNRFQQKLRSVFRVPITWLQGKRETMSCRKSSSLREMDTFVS
# Outline: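 Rat adrenal membranes (25-40 μg protein) in Tris-HCl 50 mM, MgCl2 5 mM, 0.25% BSA, pH 7.2, with 0.2 nM [125I]Sar1-Ile8-AII and drug at 10^-9 to 10^-4 M, 60 min, 25 °C. 20 mM DTT included or omitted to separate AT1 and AT2 binding. Nonspecific binding with 1 μM AII; filtration. IC50 by log-logit, Ki by LIGAND; one experiment in triplicate.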
# Rattus norvegicus [5] = experiment: Compound at a dose of 1 mg/kg was administered orally and evaluated for change in mean arterial blood pressure in renal artery ligated hypertensive rats; format: functional; conditions: route oral; outline: as §2
# Rattus norvegicus [6] = experiment: Compound at a dose of 10 mg/kg was administered orally and evaluated for change in systolic arterial blood pressure in renal artery ligated hypertensive rats; format: functional; conditions: route oral; outline: as §1
Structure (SMILES),Ki [2] [nM],Ki [4] [nM],Change in blood pressure (Rattus norvegicus [1]) [mmHg],Change in blood pressure (Rattus norvegicus [3]) [mmHg],Change in blood pressure (Rattus norvegicus [5]) [mmHg],Change in blood pressure (Rattus norvegicus [6]) [mmHg]
CCCc1nc(SC)n2c(O)nnc2c1Cc1ccc(-c2ccccc2-c2nn[nH]n2)cc1,,,-15.6,,,
Cc1nc(C2CC2)c(Cc2ccc(-c3ccccc3-c3nn[nH]n3)cc2)c2nc(O)nn12,82,,-51.1,-12.3,,
CCCc1nc(C)n2c(=O)n(C)nc2c1Cc1ccc(-c2ccccc2-c2nn[nH]n2)cc1,53,,-48.8,-25.1,,
CCCc1ncn2nc(O)nc2c1Cc1ccc(-c2ccccc2-c2nn[nH]n2)cc1,46,,-38.3,-17.9,,
CCCCc1nc(C)n2c(S)nnc2c1Cc1ccc(-c2ccccc2-c2nn[nH]n2)cc1,106,,-86.3,-24.3,,
CCCc1nc(C)n2c(=O)n(CC(=O)OCC)nc2c1Cc1ccc(-c2ccccc2-c2nn[nH]n2)cc1,12,,-71.7,-21.6,,
CCCc1nc(C)n2nc(S(=O)(=O)N(C)C)nc2c1Cc1ccc(-c2ccccc2-c2nn[nH]n2)cc1,185,,-7.2,,,
CCCc1nc(C)n2nc(NCC(=O)OCC)nc2c1Cc1ccc(-c2ccccc2-c2nn[nH]n2)cc1,32,,-73.6,-5.7,,
CCCCc1nc(Cl)c(CO)n1Cc1ccc(-c2ccccc2-c2nnn[nH]2)cc1 [LOSARTAN],,,-104.2,-32.9,,
CCCc1nc(C)n2c(O)nnc2c1Cc1ccc(NC(=O)c2ccccc2S(=O)(=O)O)cc1,41,,-18.3,,,
CCCc1nc(C)n2nc(-c3ccccc3)nc2c1Cc1ccc(-c2ccccc2-c2nn[nH]n2)cc1,175,,-48.2,-13.3,,
CCCc1nc(C)n2nc(CC(=O)OCC)nc2c1Cc1ccc(-c2ccccc2-c2nn[nH]n2)cc1,9,,-84,-18.1,,
CCCc1nc(C)n2c(=O)n(CCO)nc2c1Cc1ccc(-c2ccccc2-c2nn[nH]n2)cc1,6,,-67.9,-25.6,,
CCCc1nc(C)n2nc(S(=O)(=O)NC)nc2c1Cc1ccc(-c2ccccc2-c2nn[nH]n2)cc1,139,,-37.2,-14.1,,
CCCc1ncn2ncnc2c1Cc1ccc(-c2ccccc2-c2nn[nH]n2)cc1,50,,-20,,,
CCCc1nc(C)n2[nH]c(=O)nc2c1Cc1ccc(-c2ccccc2-c2nnn[nH]2)cc1,24,79200,,,-39.6,-92.2
CCCCc1nc(C)n2nc(O)nc2c1Cc1ccc(-c2ccccc2C(=O)O)cc1,622,,-23.5,,,
CCCc1nc(C)n2nc(SCC(=O)OCC)nc2c1Cc1ccc(-c2ccccc2-c2nn[nH]n2)cc1,99,,-26.4,,,

# The next lines start with results.
Ki [2] [nM],Ki [4] [nM],Structure (SMILES),Change in blood pressure (Rattus norvegicus [1]) [mmHg],Change in blood pressure (Rattus norvegicus [3]) [mmHg],Change in blood pressure (Rattus norvegicus [5]) [mmHg],Change in blood pressure (Rattus norvegicus [6]) [mmHg]
35,,CCCc1nc(C)n2nc(C(=O)O)nc2c1Cc1ccc(-c2ccccc2-c2nn[nH]n2)cc1,-36.4,-13.4,,
12,,CCCc1nc(C)n2ncnc2c1Cc1ccc(-c2ccccc2-c2nn[nH]n2)cc1,-89.7,-20.1,,
8,,CCCc1nc(C)n2nc(CC)nc2c1Cc1ccc(-c2ccccc2-c2nn[nH]n2)cc1,-69,-8.9,,
10,,CCCc1nc(C)n2nc(S)nc2c1Cc1ccc(-c2ccccc2-c2nn[nH]n2)cc1,-57.8,-19.7,,
225,,CCCc1nc(CC)n2nc(O)nc2c1Cc1ccc(-c2ccccc2-c2nn[nH]n2)cc1,-75.8,-46.5,,
5,,CCCc1nc(C)n2nc(NC)nc2c1Cc1ccc(-c2ccccc2-c2nn[nH]n2)cc1,-65.3,-23.6,,
10,,CCCc1nc(CO)n2nc(O)nc2c1Cc1ccc(-c2ccccc2-c2nn[nH]n2)cc1,-40.6,-21.5,,
32,,CCCc1nc(C)n2nc(C)nc2c1Cc1ccc(-c2ccccc2-c2nn[nH]n2)cc1,-71.8,-17.9,,
35,,CCc1nc(C)n2nc(O)nc2c1Cc1ccc(-c2ccccc2-c2nn[nH]n2)cc1,-72.8,-20.1,,
10,,CCCc1nc(C)n2cnnc2c1Cc1ccc(-c2ccccc2-c2nn[nH]n2)cc1,-77.2,-24.2,,
174,,CCCc1nc(C)n2nc(SC)nc2c1Cc1ccc(-c2ccccc2-c2nn[nH]n2)cc1,-32.2,-11.8,,
23,,CCCc1nc(C)n2nc(C(=O)OCC)nc2c1Cc1ccc(-c2ccccc2-c2nn[nH]n2)cc1,-76.7,-14.9,,
30,,CCCCc1nc(C)n2nc(O)nc2c1Cc1ccc(-c2ccccc2-c2nn[nH]n2)cc1,-91.5,-22.1,,
127,,CCCc1nc(C)n2c(S)nnc2c1Cc1ccc(-c2ccccc2-c2nn[nH]n2)cc1,-90.2,-22.4,,
147,,CCCc1nc(C)n2nc(C(F)(F)F)nc2c1Cc1ccc(-c2ccccc2-c2nn[nH]n2)cc1,-11.8,,,
27,,CCCc1nc(C)n2nc(OC)nc2c1Cc1ccc(-c2ccccc2-c2nn[nH]n2)cc1,-26.2,,,
27,,CCCc1nc(CO)n2nc(C)nc2c1Cc1ccc(-c2ccccc2-c2nn[nH]n2)cc1,-21.4,,,
1,,CCCc1nc(C)n2nc(N)nc2c1Cc1ccc(-c2ccccc2-c2nn[nH]n2)cc1,-77.2,-33.4,,
5,,CCCc1nc(C)n2nc(CO)nc2c1Cc1ccc(-c2ccccc2-c2nn[nH]n2)cc1,-62.5,-25.4,,
15,,CCCc1nc(C)n2nc(COC)nc2c1Cc1ccc(-c2ccccc2-c2nn[nH]n2)cc1,-73.1,-13.2,,
111,,CCCc1nc(COC)n2nc(C)nc2c1Cc1ccc(-c2ccccc2-c2nn[nH]n2)cc1,-44.4,-21.8,,
10,,CCCc1nc(C)n2c(O)nnc2c1Cc1ccc(-c2ccccc2-c2nn[nH]n2)cc1,-87.5,-44.6,,
11,,CCCc1nc(C)n2nc(S(N)(=O)=O)nc2c1Cc1ccc(-c2ccccc2-c2nn[nH]n2)cc1,-61.3,-14.5,,
659,,CCCc1nc(CCC)n2nc(O)nc2c1Cc1ccc(-c2ccccc2-c2nn[nH]n2)cc1,-72.6,-22.2,,
92,,CCCc1nc(COC)n2nc(O)nc2c1Cc1ccc(-c2ccccc2-c2nn[nH]n2)cc1,-88.7,-18.5,,
